Measurements published in ChEMBL document CHEMBL1122688, “Antimycotic azoles. 7. Synthesis and antifungal properties of a series of novel triazol-3-ones” (1984).

What was measured:
Aspergillus fumigatus = assay: In vitro antifungal activity against Aspergillus fumigatus; type: functional
In short: (§1)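 Fungal growth-inhibition screen (Godefroi method) against dermatophytes, yeasts, moulds and other fungi. The value is the lowest concentration (µg/mL) giving total inhibition of growth, tested up to 100 µg/mL.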

Candida albicans = assay: In vitro antifungal activity against Candida albicans; type: functional; in short: as §1
Candida tropicalis = assay: In vitro antifungal activity against Candida tropicalis; type: functional; in short: as §1
Cryptococcus neoformans = assay: In vitro antifungal activity against Cryptococcus neoformans; type: functional; in short: as §1
Microsporum canis = assay: In vitro antifungal activity against Microsporum canis; type: functional; in short: as §1
[1] = In vitro antifungal activity against Mucor sp; type: functional; in short: as §1
Phialophora verrucosa = assay: In vitro antifungal activity against Phialophora verrucosa; type: functional; in short: as §1
Saprolegnia = assay: In vitro antifungal activity against Saprolegnia sp; type: functional; in short: as §1
Sporothrix schenckii = assay: In vitro antifungal activity against Sporothrix schenck ii; type: functional; in short: as §1
Trichophyton benhamiae = assay: In vitro antifungal activity against Trichophyton mentagrophytes; type: functional, Arthroderma benhamiae; in short: as §1
Trichophyton rubrum = assay: In vitro antifungal activity against Trichophyton rubrum; type: functional; in short: as §1
[2] = In vivo activity against microsporosis guinea pig, measured as the ratio of animals cured/animals infected (C/I) at dose 10 mg/kg; C/I = 1/4; type: functional
[3] = In vivo activity against vaginal candidoses in rats, measured as the ratio of animals cured/animals infected (C/I) at dose 2.5 mg/kg; C/I = 1/2; type: functional
[4] = In vivo activity against microsporosis guinea pig, measured as the ratio of animals cured/animals infected (C/I) at dose 20 mg/kg; 0/2; type: functional
[5] = In vivo activity against vaginal candidoses in rats, measured as the ratio of animals cured/animals infected (C/I) at dose 2.5 mg/kg; 0/2; type: functional
[6] = In vivo activity against vaginal candidoses in rats, measured as the ratio of animals cured/animals infected (C/I) at dose 10 mg/kg; 1/2; type: functional
[7] = In vivo activity against microsporosis guinea pig, measured as the ratio of animals cured/animals infected (C/I) at dose 20 mg/kg; C/I = 0/2; type: functional
[8] = In vivo activity against vaginal candidoses in rats, measured as the ratio of animals cured/animals infected (C/I) at dose 10 mg/kg; C/I = 1/2; type: functional
[9] = In vivo activity against microsporosis guinea pig, measured as the ratio of animals cured/animals infected (C/I) at dose 2.5 mg/kg; C/I = 0/2; type: functional
[10] = In vivo activity against microsporosis guinea pig, measured as the ratio of animals cured/animals infected (C/I) at dose 10 mg/kg; C/I = 2/2; type: functional
[11] = In vivo activity against vaginal candidoses in rats, measured as the ratio of animals cured/animals infected (C/I) at dose 2.5 mg/kg; C/I = 2/4; type: functional
[12] = In vivo activity against microsporosis guinea pig, measured as the ratio of animals cured/animals infected (C/I) at dose 10 mg/kg; C/I = 0/4; type: functional
[13] = In vivo activity against vaginal candidoses in rats, measured as the ratio of animals cured/animals infected (C/I) at dose 2.5 mg/kg; C/I = 9/10; type: functional
[14] = In vivo activity against vaginal candidoses in rats, measured as the ratio of animals cured/animals infected (C/I) at dose 0.63 mg/kg; C/I = 1/6; type: functional
[15] = In vivo activity against vaginal candidoses in rats, measured as the ratio of animals cured/animals infected (C/I) at dose 1.25 mg/kg; C/I = 1/4; type: functional
[16] = In vivo activity against vaginal candidoses in rats, measured as the ratio of animals cured/animals infected (C/I) at dose 2.5 mg/kg; C/I = 2/2; type: functional
[17] = In vivo activity against vaginal candidoses in rats, measured as the ratio of animals cured/animals infected (C/I) at dose 0.63 mg/kg; C/I = 0/2; type: functional
[18] = In vivo activity against microsporosis guinea pig, measured as the ratio of animals cured/animals infected (C/I) at dose 10 mg/kg; C/I = 4/6; type: functional
[19] = In vivo activity against microsporosis guinea pig, measured as the ratio of animals cured/animals infected (C/I) at dose 1.25 mg/kg; C/I = 0/2; type: functional
[20] = In vivo activity against microsporosis guinea pig, measured as the ratio of animals cured/animals infected (C/I) at dose 2.5 mg/kg; C/I = 0/6; type: functional
[21] = In vivo activity against vaginal candidoses in rats, measured as the ratio of animals cured/animals infected (C/I) at dose 0.63 mg/kg; C/I = 0/4; type: functional
[22] = In vivo activity against vaginal candidoses in rats, measured as the ratio of animals cured/animals infected (C/I) at dose 1.25 mg/kg; C/I = 1/6; type: functional
[23] = In vivo activity against vaginal candidoses in rats, measured as the ratio of animals cured/animals infected (C/I) at dose 2.5 mg/kg; C/I = 4/8; type: functional
Rattus norvegicus = assay: In vivo activity against vaginal candidoses in rats, measured as the ratio of animals cured/animals infected (C/I) at dose 1.25 mg/kg; C/I = 12/22; type: functional
[24] = In vivo activity against microsporosis guinea pig, measured as the ratio of animals cured/animals infected (C/I) at dose 10 mg/kg; C/I = 6/6; type: functional
[25] = In vivo activity against microsporosis guinea pig, measured as the ratio of animals cured/animals infected (C/I) at dose 1.25 mg/kg; C/I = 2/6; type: functional
[26] = In vivo activity against microsporosis guinea pig, measured as the ratio of animals cured/animals infected (C/I) at dose 2.5 mg/kg; C/I = 7/12; type: functional
[27] = In vivo activity against vaginal candidoses in rats, measured as the ratio of animals cured/animals infected (C/I) at dose 2.5 mg/kg; C/I = 20/24; type: functional
[28] = In vivo activity against vaginal candidoses in rats, measured as the ratio of animals cured/animals infected (C/I) at dose 0.63 mg/kg; C/I = 2/12; type: functional
[29] = In vivo activity against vaginal candidoses in rats, measured as the ratio of animals cured/animals infected (C/I) at dose 10 mg/kg; C/I = 5/6; type: functional
[30] = In vivo activity against microsporosis guinea pig, measured as the ratio of animals cured/animals infected (C/I) at dose 1.25 mg/kg; C/I = 3/6; type: functional
[31] = In vivo activity against microsporosis guinea pig, measured as the ratio of animals cured/animals infected (C/I) at dose 2.5 mg/kg; C/I = 5/8; type: functional
[32] = In vivo activity against vaginal candidoses in rats, measured as the ratio of animals cured/animals infected (C/I) at dose 2.5 mg/kg; C/I = 7/10; type: functional
[33] = In vivo activity against vaginal candidoses in rats, measured as the ratio of animals cured/animals infected (C/I) at dose 0.63 mg/kg; C/I = 4/10; type: functional
[34] = In vivo activity against vaginal candidoses in rats, measured as the ratio of animals cured/animals infected (C/I) at dose 1.25 mg/kg; C/I = 7/10; type: functional

SMILES | Inhibition (Aspergillus fumigatus) [µg/mL] | Inhibition (Candida albicans) [µg/mL] | Inhibition (Candida tropicalis) [µg/mL] | Inhibition (Cryptococcus neoformans) [µg/mL] | Inhibition (Microsporum canis) [µg/mL] | Inhibition [1] [µg/mL] | Inhibition (Phialophora verrucosa) [µg/mL] | Inhibition (Saprolegnia) [µg/mL] | Inhibition (Sporothrix schenckii) [µg/mL] | Inhibition (Trichophyton benhamiae) [µg/mL] | Inhibition (Trichophyton rubrum) [µg/mL] | C/I ratio [10] | also measured
CCCn1nc(CC)n(-c2ccc(N3CCN(c4ccc(OC[C@@H]5COC(Cn6ccnc6)(c6ccc(Cl)cc6Cl)O5)cc4)CC3)cc2)c1=O (some centres not stated) | >100 | 100 | 10 | >100 | >100 | >100 | >100 | >100 | >100 | 10 | 100 | – | C/I ratio [2]: 1; C/I ratio [3]: 1
CC(=O)N1CCN(c2ccc(OC[C@@H]3COC(Cn4cncn4)(c4ccc(Cl)cc4Cl)O3)cc2)CC1 (some centres not stated) | – | – | – | – | 100 | – | – | – | – | – | – | – | C/I ratio [4]: 0; C/I ratio [5]: 0; C/I ratio [6]: 1
Cc1nn(C)c(=O)n1-c1ccc(N2CCN(c3ccc(OC[C@@H]4COC(Cn5cncn5)(c5ccc(Cl)cc5Cl)O4)cc3)CC2)cc1 (some centres not stated) | >100 | >100 | >100 | >100 | >100 | >100 | >100 | >100 | >100 | >100 | >100 | – | C/I ratio [7]: 0; C/I ratio [3]: 1; C/I ratio [8]: 1
Cc1nn(CC(C)C)c(=O)n1-c1ccc(N2CCN(c3ccc(OC[C@@H]4COC(Cn5ccnc5)(c5ccc(Cl)cc5Cl)O4)cc3)CC2)cc1 (some centres not stated) | >100 | >100 | 100 | 100 | >100 | >100 | >100 | >100 | >100 | 100 | 100 | 2 | C/I ratio [9]: 0; C/I ratio [11]: 0.5
CCn1nc(C)n(-c2ccc(N3CCN(c4ccc(OC[C@@H]5COC(Cn6cncn6)(c6ccc(Cl)cc6Cl)O5)cc4)CC3)cc2)c1=O (some centres not stated) | >100 | >100 | >100 | >100 | >100 | >100 | >100 | >100 | >100 | >100 | >100 | – | C/I ratio [12]: 0; C/I ratio [13]: 9; C/I ratio [14]: 1; C/I ratio [15]: 1
CCC(C)n1nc(C)n(-c2ccc(N3CCN(c4ccc(OC[C@@H]5COC(Cn6cncn6)(c6ccc(Cl)cc6Cl)O5)cc4)CC3)cc2)c1=O (some centres not stated) | >100 | 10 | >100 | >100 | >100 | >100 | >100 | >100 | >100 | 100 | >100 | 2 | C/I ratio [9]: 0; C/I ratio [16]: 1; C/I ratio [17]: 0
CCCCn1nc(C)n(-c2ccc(N3CCN(c4ccc(OC[C@@H]5COC(Cn6ccnc6)(c6ccc(Cl)cc6Cl)O5)cc4)CC3)cc2)c1=O (some centres not stated) | >100 | 100 | 1 | 100 | >100 | >100 | >100 | >100 | >100 | 10 | 10 | – | C/I ratio [18]: 0.667; C/I ratio [19]: 0; C/I ratio [20]: 0; C/I ratio [21]: 0; C/I ratio [22]: 1; C/I ratio [23]: 0.5
CC(C)n1ncn(-c2ccc(N3CCN(c4ccc(OC[C@@H]5COC(Cn6cncn6)(c6ccc(Cl)cc6Cl)O5)cc4)CC3)cc2)c1=O (some centres not stated) | >100 | >100 | >100 | >100 | >100 | >100 | >100 | >100 | >100 | 100 | >100 | – | C/I ratio (Rattus norvegicus): 0.545; C/I ratio [24]: 1; C/I ratio [25]: 2; C/I ratio [26]: 0.583 (not active); C/I ratio [27]: 0.833; C/I ratio [28]: 0.167; C/I ratio [29]: 0.833
CC(C)Cn1ncn(-c2ccc(N3CCN(c4ccc(OC[C@@H]5COC(Cn6cncn6)(c6ccc(Cl)cc6Cl)O5)cc4)CC3)cc2)c1=O (some centres not stated) | >100 | 100 | 10 | 100 | >100 | >100 | >100 | >100 | >100 | 10 | 10 | 2 | C/I ratio [30]: 0.5; C/I ratio [31]: 0.625; C/I ratio [32]: 0.7; C/I ratio [33]: 0.4; C/I ratio [34]: 0.7
